The values that follow come from ChEMBL document CHEMBL3351434, “Synthesis of novel chromeno-annulated cis-fused pyrano[3,4-c]benzopyran and naphtho pyran derivatives via domino aldol-type/hetero Diels-Alder reaction and their cytotoxicity evaluation” (Bioorg Med Chem Lett, 2014).

One data set has as its system MDA-MB-231. Put plainly: Cytotoxicity against human MDA-MB-231 cells by MTT assay. In kind it is functional, cell-based.
A further data set deals with MCF7. Put plainly: Cytotoxicity against human MCF7 cells by MTT assay. Format: functional, cell-based.
Another data set relates to HeLa. Put plainly: Cytotoxicity against human HeLa cells by MTT assay. Format: functional, cell-based.
For a further data set, the system named is A549. The data set is described as follows: Cytotoxicity against human A549 cells by MTT assay. Format: functional, cell-based.
A short description of data set [1]: Cytotoxicity against HEK cells by MTT assay. In kind it is cell-based. The following applies: human, hek293. In outline:
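Cells were HEK293, a line derived from normal human embryonic kidney, used as the non-cancer counter-screen. Viability was read by MTT following a previously reported protocol.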

Each structure is given as a SMILES string.

Regarding `COc1cccc2c1C(=O)c1c(O)c3c(c(O)c1C2=O)C[C@@](O)(C(=O)CO)C[C@@H]3O[C@H]1C[C@H](N)[C@H](O)[C@H](C)O1` [DOXORUBICIN], the results for the IC50 in the data set on MDA-MB-231 and in the data set on MCF7 were 0.5 µM and 1.05 µM, respectively.

Take `Cc1oc2c3c(ccc2c(=O)c1C)OC[C@H]1[C@@H]3c2c(ccc(C(=O)Cc3ccccc3)c2O)OC1(C)C`: the half-maximal inhibitory concentration (IC50) with MDA-MB-231, with HeLa, in the data set with MCF7 and in the data set with A549 was over 100 µM throughout.

As to `CC(=O)c1ccc2c(c1O)[C@H]1c3c(ccc4c(=O)c(C)coc34)OC[C@H]1C(C)(C)O2`, the IC50 in the data set on MDA-MB-231, in the data set on HeLa, with MCF7 and with A549 was over 100 µM throughout.

On to `CCC(=O)c1ccc2c(c1O)[C@@H]1c3c(ccc4c(=O)c(C)c(C)oc34)OC[C@@H]1C(C)(C)O2`, for which the IC50 in the data set on MDA-MB-231, with HeLa, with MCF7 and in the data set on A549 was over 100 µM throughout.

With `CC(=O)c1ccc2c(c1O)[C@@H]1c3c(ccc4c(=O)c(C)c(C)oc34)OC[C@@H]1C(C)(C)O2`, the 50% inhibitory concentration (IC50) in the data set on MDA-MB-231, with HeLa, with MCF7 and in the data set on A549 was over 100 µM throughout.

Take `CCC(=O)c1ccc2c(c1O)[C@@H]1c3c(ccc4c(=O)c(-c5ccccc5)c(C)oc34)OC[C@@H]1C(C)(C)O2`: in data set [1], the Activity result is on record as “Non-toxic”. For the same compound, the IC50 with MDA-MB-231 was 6.15 µM; in the data set on HeLa, 18.2 µM; in the data set with MCF7 it was 20.5 µM; with A549 it was 19.3 µM.

On to `Cc1oc2c3c(ccc2c(=O)c1C)OC[C@H]1[C@@H]3c2ccc3ccccc3c2OC1(C)C`, for which the half-maximal inhibitory concentration (IC50) in the data set with MDA-MB-231, in the data set on HeLa, with MCF7 and with A549 was over 100 µM in each case.

Regarding `Cc1coc2c3c(ccc2c1=O)OC[C@H]1[C@@H]3c2c(ccc(C(=O)Cc3ccccc3)c2O)OC1(C)C`, the IC50 in the data set on MDA-MB-231, in the data set on HeLa, in the data set on MCF7 and in the data set on A549 was over 100 µM throughout.

On to `CCC(=O)c1ccc2c(c1O)[C@H]1c3c(ccc4c(=O)c(C)coc34)OC[C@H]1C(C)(C)O2`, for which the IC50 in the data set on MDA-MB-231, in the data set on HeLa, in the data set with MCF7 and with A549 was over 100 µM each time.

For `Cc1coc2c3c(ccc2c1=O)OC[C@H]1[C@@H]3c2c(ccc(C(=O)c3ccccc3)c2O)OC1(C)C`, the Activity result in data set [1] is “Non-toxic”. The half-maximal inhibitory concentration (IC50) amounted to 5.68 µM with MDA-MB-231, 1.5 µM with HeLa, 6.24 µM in the data set on MCF7 and 17 µM in the data set with A549.

`Cc1coc2c3c(ccc2c1=O)OC[C@H]1[C@@H]3c2ccc3ccccc3c2OC1(C)C`: the IC50 in the data set on MDA-MB-231, in the data set on HeLa, in the data set on MCF7 and in the data set with A549 was over 100 µM throughout.

In the case of `Cc1oc2c3c(ccc2c(=O)c1C)OC[C@H]1[C@@H]3c2c(ccc(C(=O)c3ccccc3)c2O)OC1(C)C`, the IC50 with MDA-MB-231, with HeLa, with MCF7 and in the data set on A549 was over 100 µM throughout.

Take `CC(=O)c1ccc2c(c1O)[C@@H]1c3c(ccc4c(=O)c(-c5ccccc5)c(C)oc34)OC[C@@H]1C(C)(C)O2`: the Activity entry in data set [1] is reported as “Non-toxic”. In addition, the IC50 in the data set on MDA-MB-231 was 46.8 µM; in the data set with HeLa it was 4.81 µM; in the data set with MCF7 it was 11.2 µM; in the data set on A549, 2.53 µM.
